# Assays:
# [1] = Metabolic stability in human liver microsome assessed as metabolic bioavailability at 0.1 uM in presence of NADPH incubated upto 60 mins by LC-MS/MS analysis; format: ADME; settings: liver microsomes
# Method in brief: (§1)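 Compound at 0.1 μM final, in 0.01% DMSO with 0.005% BSA. Incubated with rat or human liver microsomes at 0.33 mg/mL in 0.1 M Tris-HCl, pH 7.4, with 5 mM MgCl₂ and 1 mM NADPH, at 37 °C. Samples at 0, 7, 17, 30 and 60 min quenched with cold methanol and analysed by LC-MS/MS. Half-life, Cl_int and MF% derived as previously described.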
# [2] = Metabolic stability in rat liver microsome assessed as elimination half life at 0.1 uM in presence of NADPH incubated upto 60 mins by LC-MS/MS analysis; format: ADME; settings: liver microsomes, read-out: beta t1/2; method in brief: as §1
# [3] = Elimination half life in Sprague-Dawley rat at 4 mg/kg, iv measured upto 24 hrs by LC-MS/MS analysis; format: ADME, organism-based; settings: in vivo, read-out: beta t1/2 (converted)
# Method in brief: (§2)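 Male Sprague-Dawley rats, n = 3 per group, single intravenous dose. For 4 mg/kg: 180–280 g rats, vehicle 5% DMSO + 5% EtOH + 40% PEG300 + 50% saline, blood from the retrobulbar vein at 0.05–24 h. For 5 and 20 mg/kg: 180–300 g rats, vehicle 5% DMSO + 5% solutol + 90% saline, sampled at 0.083–24 h. Plasma quantified by LC/MS/MS. Parameters from mean plasma concentration by noncompartmental analysis; values are mean ± standard deviation.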
# [4] = target: Voltage-gated inwardly rectifying potassium channel KCNH2 (Homo sapiens, UniProt Q12809); test: Inhibition of hERG potassium channel assessed as […] at -80 mV holding potential incubated for 120 seconds by whole cell-automated voltage clamp analysis assay; format: toxicity
# Voltage-gated inwardly rectifying potassium channel KCNH2, sequence (Q12809 whole entry): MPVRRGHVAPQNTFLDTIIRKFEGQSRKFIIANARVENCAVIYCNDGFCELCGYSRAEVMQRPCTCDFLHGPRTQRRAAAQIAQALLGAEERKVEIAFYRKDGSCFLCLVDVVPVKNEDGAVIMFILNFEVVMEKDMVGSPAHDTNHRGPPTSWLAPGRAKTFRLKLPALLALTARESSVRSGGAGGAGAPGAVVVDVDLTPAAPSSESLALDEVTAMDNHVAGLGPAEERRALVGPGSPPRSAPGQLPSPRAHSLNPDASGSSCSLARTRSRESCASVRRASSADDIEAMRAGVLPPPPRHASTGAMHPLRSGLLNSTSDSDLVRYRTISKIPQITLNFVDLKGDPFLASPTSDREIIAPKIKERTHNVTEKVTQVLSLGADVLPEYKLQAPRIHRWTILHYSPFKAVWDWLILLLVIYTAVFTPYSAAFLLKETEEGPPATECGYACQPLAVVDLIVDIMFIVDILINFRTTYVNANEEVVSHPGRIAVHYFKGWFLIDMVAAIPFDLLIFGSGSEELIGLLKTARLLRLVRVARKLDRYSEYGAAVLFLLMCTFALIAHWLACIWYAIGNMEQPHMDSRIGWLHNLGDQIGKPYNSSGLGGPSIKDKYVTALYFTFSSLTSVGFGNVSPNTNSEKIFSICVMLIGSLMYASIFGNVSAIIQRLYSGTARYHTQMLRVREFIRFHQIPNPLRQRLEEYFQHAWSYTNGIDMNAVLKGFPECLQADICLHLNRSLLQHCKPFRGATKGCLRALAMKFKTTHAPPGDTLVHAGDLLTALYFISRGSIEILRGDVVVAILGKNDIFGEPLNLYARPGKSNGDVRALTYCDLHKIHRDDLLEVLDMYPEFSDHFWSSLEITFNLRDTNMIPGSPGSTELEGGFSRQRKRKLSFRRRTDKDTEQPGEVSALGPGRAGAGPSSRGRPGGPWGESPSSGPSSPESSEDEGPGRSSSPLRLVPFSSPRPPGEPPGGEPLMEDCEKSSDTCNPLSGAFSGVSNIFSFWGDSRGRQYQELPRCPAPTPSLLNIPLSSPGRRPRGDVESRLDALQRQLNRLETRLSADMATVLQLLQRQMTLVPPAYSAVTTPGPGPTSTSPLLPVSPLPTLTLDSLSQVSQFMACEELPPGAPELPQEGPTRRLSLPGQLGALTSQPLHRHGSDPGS
# Method in brief: (§3)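 Automated whole-cell patch clamp, holding potential −80 mV. Voltage protocol applied every 20 s. Baseline set with external solution containing 0.1% DMSO and stabilised 3 min. Compound applied until steady state, at least 3 min, then washout. Maximum tested concentration 40 μM, or 3 μM for cisapride as positive control.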
# [5] = Volume of distribution at the steady state in Sprague-Dawley rat at 4 mg/kg, iv measured upto 24 hrs by LC-MS/MS analysis; format: ADME, organism-based; settings: in vivo, read-out: Vdss; method in brief: as §2
# [6] = test system: Klebsiella pneumoniae; test: Antibacterial activity agains wild type Klebsiella pneumoniae ATCC BAA-1705 assessed as reduction in bacterial growth incubated for 18 to 20 hrs by CLSI based microdilution method; format: functional; settings: time 18-20 hrs
# Method in brief: (§4)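 CLSI broth microdilution. Compounds in DMSO (levofloxacin and meropenem in water), serial twofold dilutions in broth, 64 to 0.008 μg/mL. […] Results reported as MIC ranges across strains.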
# [7] = test system: Escherichia coli; test: Antibacterial activity against ESBL-producing Escherichia coli ATCC 35218 strains 15 1 to 3 assessed as reduction in bacterial growth incubated for 18 to 20 hrs by CLSI based microdilution method; format: functional; settings: time 18-20 hrs; method in brief: as §4
# [8] = test system: Pseudomonas aeruginosa; test: Antibacterial activity against IMP4-producing multidrug resistant Pseudomonas aeruginosa assessed as reduction in bacterial growth incubated for 18 to 20 hrs by CLSI based microdilution method; format: functional; settings: time 18-20 hrs
# Method in brief: (§5)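 Broth microdilution per CLSI. Compounds dissolved in DMSO (levofloxacin and meropenem in water) as 64 μg/mL stock, then serial twofold dilutions in broth giving 64 to 0.008 μg/mL. […] Clinical isolates tested as several strains per group; racemic GP-1 served as positive control; values given as MIC ranges.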
# [9] = test system: Escherichia coli; test: Antibacterial activity against Escherichia coli ATCC 35218 strains 15 1 to 3 assessed as reduction in bacterial growth incubated for 18 to 20 hrs by CLSI based microdilution method; format: functional; settings: time 18-20 hrs; method in brief: as §4
# [10] = test system: Staphylococcus epidermidis; test: Antibacterial activity against methicillin-sensitive Staphylococcus epidermidis strains 15 1 to 4 assessed as reduction in bacterial growth incubated for 18 to 20 hrs by CLSI based microdilution method; format: functional; settings: time 18-20 hrs; method in brief: as §5
# [11] = test system: Acinetobacter baumannii; test: Antibacterial activity against wild type Acinetobacter baumannii NCTC 13304 assessed as reduction in bacterial growth incubated for 18 to 20 hrs by CLSI based microdilution method; format: functional; settings: time 18-20 hrs; method in brief: as §5
# [12] = test system: Escherichia coli; test: Antibacterial activity against multidrug resistant wild type Escherichia coli ATCC BAA-2340 assessed as reduction in bacterial growth incubated for 18 to 20 hrs by CLSI based microdilution method; format: functional; settings: time 18-20 hrs; method in brief: as §5
# [13] = test system: Pseudomonas aeruginosa; test: Antibacterial activity against multidrug resistant Pseudomonas aeruginosa strains 15 1 to 3 assessed as reduction in bacterial growth incubated for 18 to 20 hrs by CLSI based microdilution method; format: functional; settings: time 18-20 hrs; method in brief: as §5
# [14] = Cytotoxicity against human L02 cells assessed as cell viability measured for 48 hrs by CCK-8 assay; format: toxicity, cell-based
# Method in brief: (§6)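 Cells seeded at 1 × 10⁴ per well and grown for 48 h. Then exposed to test articles at 1–200 μM for another 48 h (n = 6). Viability by CCK-8 added for 2 h, absorbance read at 450 nm. CC50 calculated and reported as the mean.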
# [15] = Metabolic stability in rat liver microsome assessed as metabolic bioavailability at 0.1 uM in presence of NADPH incubated upto 60 mins by LC-MS/MS analysis; format: ADME; settings: liver microsomes; method in brief: as §1
# [16] = test system: Acinetobacter baumannii; test: Antibacterial activity agains OXA23-producing multidrug resistant Acinetobacter baumannii assessed as reduction in bacterial growth incubated for 18 to 20 hrs by CLSI based microdilution method; format: functional; settings: time 18-20 hrs; method in brief: as §5
# [17] = AUC (0 to infinity) in Sprague-Dawley rat at 4 mg/kg, iv measured upto 24 hrs by LC-MS/MS analysis; format: ADME, organism-based; design: time < 24 hrs, dose 4 mg/kg, route iv; settings: in vivo; method in brief: as §2
# [18] = test system: Escherichia coli; test: Antibacterial activity against ESBL-producing multidrug resistant Escherichia coli assessed as reduction in bacterial growth incubated for 18 to 20 hrs by CLSI based microdilution method; format: functional; settings: time 18-20 hrs; method in brief: as §5
# [19] = test system: Staphylococcus aureus; test: Antibacterial activity against methicillin-sensitive Staphylococcus aureus strains 15 1 to 4 assessed as reduction in bacterial growth incubated for 18 to 20 hrs by CLSI based microdilution method; format: functional; settings: time 18-20 hrs; method in brief: as §5
# [20] = MRT in Sprague-Dawley rat at 4 mg/kg, iv measured upto 24 hrs by LC-MS/MS analysis; format: ADME, organism-based; settings: in vivo; method in brief: as §2
# [21] = test system: Klebsiella pneumoniae; test: Antibacterial activity agains wild type Klebsiella pneumoniae ATCC BAA-2470 assessed as reduction in bacterial growth incubated for 18 to 20 hrs by CLSI based microdilution method; format: functional; settings: time 18-20 hrs; method in brief: as §5
# [22] = test system: Klebsiella pneumoniae; test: Antibacterial activity against KPC2-producing multidrug resistant Klebsiella pneumoniae assessed as reduction in bacterial growth incubated for 18 to 20 hrs by CLSI based microdilution method; format: functional; settings: time 18-20 hrs; method in brief: as §5
# [23] = test system: Escherichia coli; test: Antibacterial activity against multidrug resistant wild type Escherichia coli NCTC 13353 assessed as reduction in bacterial growth incubated for 18 to 20 hrs by CLSI based microdilution method; format: functional; settings: time 18-20 hrs; method in brief: as §5
# [24] = Clearance in Sprague-Dawley rat at 4 mg/kg, iv measured upto 24 hrs by LC-MS/MS analysis; format: ADME, organism-based; settings: in vivo; method in brief: as §2
# [25] = Metabolic stability in human liver microsome assessed as elimination half life at 0.1 uM in presence of NADPH incubated upto 60 mins by LC-MS/MS analysis; format: ADME; settings: liver microsomes, read-out: beta t1/2; method in brief: as §1
# [26] = target: hERG (KCNH2) potassium channel (Homo sapiens, UniProt Q12809); test: Inhibition of hERG potassium channel assessed as maximum inhibition rate at 40 uM at -80 mV holding potential incubated for 120 seconds by whole cell-automated voltage clamp analysis assay relative to control; format: toxicity; settings: time 120 sec; method in brief: as §3
# hERG (KCNH2) potassium channel, sequence (Q12809 whole entry): as above
# [27] = Metabolic stability in human liver microsome assessed as intrinsic clearance at 0.1 uM in presence of NADPH incubated upto 60 mins by LC-MS/MS analysis; format: ADME; settings: microsomes, 1 h; method in brief: as §1
# [28] = Drug metabolism in Spargue-Dawley rat liver microsomes assessed as formation of M5 metabolite incubated upto 60 mins by UHPLC-MS/MS analysis; format: ADME, Microsome; settings: 1 h
# Method in brief: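 Male SD rat liver microsomes at 1 mg protein/mL with 2 mM NADP and 5 mM MgCl₂ in 100 mM potassium phosphate, pH 7.4. Compound preincubated 5 min at 37 °C. Samples at 0, 30 and 60 min quenched with cold acetonitrile containing 0.1% formic acid, then analysed by UHPLC-MS/MS. Relative peak areas from extracted ion chromatograms at 60 min.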
# [29] = test system: Pseudomonas aeruginosa; test: Antibacterial activity against wild type Pseudomonas aeruginosa ATCC 27853 assessed as reduction in bacterial growth incubated for 18 to 20 hrs by CLSI based microdilution method; format: functional; settings: time 18-20 hrs; method in brief: as §4
# [30] = Cytotoxicity against human HEK293 cells assessed as cell viability measured for 48 hrs by CCK-8 assay; format: toxicity, cell-based; method in brief: as §6
# [31] = Metabolic stability in rat liver microsome assessed as intrinsic clearance at 0.1 uM in presence of NADPH incubated upto 60 mins by LC-MS/MS analysis; format: ADME; settings: microsomes, 1 h; method in brief: as §1
smiles,measurement,setting,value
CCC(CN)=C1CN(c2nc(Oc3cnc(C)nc3)nc3[nH]c4c(NC)cc(F)cc4c23)C1,"Fh at 1 h, 0.1 µM",[1],57.8%
same,half-life at 0.1 µM,[2],28.3 min
same,half-life,[3],222 min
same,IC50,[4],> 40 µM
same,Vd,[5],14.7 L/kg
same,MIC,[6],2 µg/mL
same,MIC,[7],< 8 ng/mL
same,MIC,[8],2 µg/mL
same,MIC,[9],< 8 ng/mL
same,MIC,[10],< 8 ng/mL
same,MIC,[11],0.125 µg/mL
same,MIC,[12],0.25 µg/mL
same,MIC,[13],0.5 µg/mL
same,CC50 at 48 h,[14],9.74 µM
same,"Fh at 1 h, 0.1 µM",[15],37.4%
same,MIC,[16],0.125 µg/mL
same,AUC(0-inf),[17],776 ng·h/mL
same,MIC,[18],0.25 µg/mL
same,MIC,[19],< 8 ng/mL
same,MRT,[20],2.8 h
same,MIC,[21],1 µg/mL
same,MIC,[22],1 µg/mL
same,MIC,[23],0.125 µg/mL
same,clearance,[24],86.7 mL/min/kg
same,half-life at 0.1 µM,[25],147 min
same,"inhibition at 2 min, 40 µM",[26],41.1%
same,CLH,[27],14.3 mL/min/g
same,Activity,[28],72.85%
same,MIC,[29],1 µg/mL
same,CC50 at 48 h,[30],17 µM
same,CLH,[31],74.3 mL/min/g

# Reference: ChEMBL document CHEMBL5096186, “Design, Synthesis, and Biological Evaluation of Novel Pyrimido[4,5-b]indole Derivatives Against Gram-Negative Multidrug-Resistant Pathogens” (J Med Chem, 2021)
